Measured values taken from ChEMBL document CHEMBL4513216, “Probing the Open Global Health Chemical Diversity Library for Multistage-Active Starting Points for Next-Generation Antimalarials” (ACS Infect Dis, 2020).

Assay: Toxicity liver stage against HepG2, at 10uM
Assay type: cell-based
Parameters: test concentration 10 uM, cell line HepG2-A16-CD81EGFP
Conditions: human, HepG2-A16-CD81EGFP cells; read-out: INHIBITION
Method in brief: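 Uninfected HepG2-A16-CD81EGFP cells, 3 × 10^3 per well, 1536-well, plated on prespotted compound at 10 μM final, parasite-free screening media added to match infected plates; puromycin 10 μM positive, DMSO 0.5% negative; run in parallel with 48 h PbLuc assay at 37 °C, 5% CO2; viability by CellTiter-Glo luminescence, normalized to controls.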

| SMILES | cytotoxicity at 10 µM |
| --- | --- |
| COc1ccc(CNC2(Cc3cc(CC(C)C)on3)COC2)cc1 | 4.71% |
| CCN(CC)CCNC(=O)CCc1c(C)nn(-c2ccccc2Cl)c1C | -0.61% |
| COCC(=O)N1CC2=CC(C)(C)COc3ccc(OC)c(c32)C1 | -2.59% |
| CC(C)[C@H](NC(=O)NC1CCS(=O)(=O)C1)C(=O)NCc1ccccc1 (stereo partly specified) | 7.39% |
| COc1c[nH]c(C(=O)N2CCN(c3ccccc3)CC2)cc1=O | 0.0868% |
| O=C(Nc1cccnc1-n1cc(Cl)cn1)C1CCCC1 | -43.3% |
| O=C1CSC(c2cccnc2)c2c(n(C3CCOCC3)[nH]c2=O)N1 (stereo unspecified) | -7.95% |
| NC(=O)C1CCN(c2nc3nccc(-c4cccnc4)c3c(=O)[nH]2)CC1 | 12.1% |
| CN(C(=O)Cn1nc(-c2ccccc2Cl)ccc1=O)C1CCS(=O)(=O)C1 (stereo unspecified) | 1.96% |
| Cc1ccc2c(ccn2CC(=O)NC[C@@H]2CCCN3CCCC[C@H]23)c1 | 0.097% |
| CCn1nc(C)c2c1cnn2CCNS(=O)(=O)Cc1ccccc1 | 9.6% |
| C=Cn1ncc(CN2CCC(c3ncc(Cl)cc3S(C)(=O)=O)CC2)c1C | 6.29% |
| Cc1nn(C)c(C)c1-c1ccc(=O)n(C(C)C(=O)NC2CCCCC2)n1 (stereo unspecified) | 1.94% |
| Cc1cc(-c2cnc(N3CCN(C)CC3)nc2C(C)C)on1 | -5.97% |
| COCCNc1ncc(-c2cc(C)no2)c(-c2ccco2)n1 | 13.4% |
| O=C(c1cscn1)N1CCC2(COc3ncccc3S(=O)(=O)N2)C1 (stereo unspecified) | 7.22% |
| COCCn1cnc2c(F)cc(Br)cc2c1=O | -0.62% |
| CCN(CC)C(=O)c1cnc(Sc2nccn2C)c(Cl)c1 | -61.1% |
| Cn1nc(C(=O)NCc2ccc(OC3CCCCC3)nc2)ccc1=O | 21.3% |
| Cc1ccc(C(=O)NC2CCN(S(C)(=O)=O)CC2)c(=O)[nH]1 | 15.7% |
| Cc1nc(C2NC3(CCCC3)C(=O)N2CC2CC2)cs1 (stereo unspecified) | -6.09% |
| COc1cc2c(cc1CNC(=O)Cc1cc(C)on1)OC(C)C2 (stereo unspecified) | 5.38% |
| CCc1nc(CN(C)CC(=O)OC(C)(C)C)cs1 | 3.91% |

| SMILES | cytotoxicity at 10 µM |
| --- | --- |
| Cc1ccccc1-n1cnnc1SCC1CCCCO1 (stereo unspecified) | 11.8% |
| CCn1ccnc1CN1CCC(N(Cc2ncc(C)o2)C(C)=O)C1 (stereo unspecified) | 11.5% |
| CN(C)C(=O)c1ccccc1NCCCOc1cccc(C#N)c1 | 4.52% |
| COCc1nc(C(=O)N2CCN(c3nccc(OC)n3)CC2)cs1 | -7.68% |
| CCc1nnc2n1CCN(Cc1csc(-c3ccccc3)n1)C2 | -6.29% |
| CC(C)C(=O)N1CCN(Cc2csc(-c3ccccn3)n2)CC1 | -5.71% |
| Cc1nc(C)n(CC2CCCN(Cc3nc(-c4ccco4)no3)C2)n1 (stereo unspecified) | -11.5% |
| CCN(C(=O)Cc1ccc(NC(=O)NC2CC2)cc1)c1ccccc1 | 7.84% |
| CCOc1ccc(C2CCCN2Cc2nnnn2C2CC2)cc1 (stereo unspecified) | 6.26% |
| CC(NCc1ccccn1)c1cc2c(cc1Br)OCCO2 (stereo unspecified) | 2.65% |
| CN(Cc1ccsc1)C(=O)Nc1ccc(=O)n(C)c1 | 6.26% |
| Cc1nn(C(C)C)c(C)c1S(=O)(=O)Nc1ccc(C(=O)O)cc1 | 15.2% |
| O=C(NCCCF)Nc1ccc2nc(N3CCOCC3)oc2c1 | 2.77% |
| COCCOCC(=O)NC(C#N)c1c(F)cccc1Cl (stereo unspecified) | 19.6% |
| FC(F)CN1CCC(NCc2ccc(-n3cccn3)nc2)CC1 | 10.6% |
| Cc1nc(CNC2CCN(Cc3ccccc3)C2)sc1C (stereo unspecified) | 2.86% |
| CCc1nn(C)c2[nH]nc(NC(=O)c3cccnc3OCC(C)C)c12 | 3.94% |
| O=C(CN(CC1CCC1)CC(F)(F)F)N1CCCC1 | 1.84% |
| Cc1cc(C)cc(OCCC(=O)NC2CC(=O)N(C)C2)c1 (stereo unspecified) | -1.68% |
| COc1ccc(C2CCCCCN2Cc2nnc(C)o2)cc1 (stereo unspecified) | -7.12% |
| Cc1nc(C)c(CC(=O)N2CCC(Oc3ccccc3)CC2)c(=O)[nH]1 | 1.98% |
| CCS(=O)(=O)CC(=O)NC(C)c1ccc(F)cc1F (stereo unspecified) | 1.73% |
| O=C(CCOc1ccccc1F)N1CCOCC1 | -4.4% |

| SMILES | cytotoxicity at 10 µM |
| --- | --- |
| CN(Cc1cccs1)C(=O)CN(C)C1CCc2ccccc21 (stereo unspecified) | 10.1% |
| Cc1ccc(NC(=O)CSCc2cccnc2)nc1 | -46.4% |
| c1ccc(-c2noc(C3CCN(CCCn4cncn4)CC3)n2)cc1 | -14.3% |
| CCOCc1ccccc1NC(=O)NC1CCN(c2ncccn2)CC1 | -4.78% |
| Cn1cc(NC(=O)c2ccccn2)cc(Cl)c1=O | 7.7% |
| Cn1cc(-c2csc(N3CCN(C(=O)OC(C)(C)C)CC3)n2)cn1 | 23.2% |
| CCc1nc(CC(=O)NCC(Cc2ccc(F)cc2)C(N)=O)cs1 (stereo unspecified) | -0.86% |
| Cc1csc(CN2C[C@@H]3CN(CC4CCOCC4)CCO[C@@H]3C2)n1 | -109% |
| Cc1cccc(COC[C@@]23CCC[C@@H]2CN(C(=O)Cc2ccco2)C3)n1 | -109% |
| COc1cc(C(C)=O)ccc1OC12CCCN(CC1)C2 (stereo unspecified) | 10.2% |
| COCCC(=O)N1CCCCC1c1ccc(F)cc1 (stereo unspecified) | -41.3% |
| Cn1ccnc1C(=O)N1CCCC(Cn2cc(CO)nn2)C1 (stereo unspecified) | -1.88% |
| CCc1cc(NCCNC(C)=O)nc(N2CCCC2)n1 | -6.77% |
| C1=CCN(c2nc(CC3CC3)nc3c2CCN(C2CCOCC2)CC3)C1 | 0.0776% |
| CSc1cccc(CN2CCC(CCC(=O)Nc3ccccc3)CC2)c1 | -2.48% |
| Cc1nc(N2CCC3(CCCNC3=O)C2)nc2c1CCCC2 (stereo unspecified) | -4.97% |
| COCCCNc1ncnc2c1CCN(C(=O)CC1C=CCC1)CC2 (stereo unspecified) | 5.97% |
| COc1ccc([C@@H]2C[C@H](NC(C)=O)C[C@H](CCc3ccccc3)O2)cn1 | -3.13% |
| Cc1noc(C)c1CN1CCCC1c1nc(-c2ccccc2)no1 (stereo unspecified) | -39.2% |
| CC(C)N1CCCCC1CCn1cnc2cc(C(F)(F)F)ccc2c1=O (stereo unspecified) | -5.98% |
| CNc1cc(C(=O)N(C)Cc2cc(-c3cccs3)n[nH]2)ccn1 | -9.22% |
| CCOc1ccc(C(C)Nc2ncnc3c2CCNC3)cc1OCC (stereo unspecified) | -8.81% |
| CCCc1cc(N2CCC(NC3CCS(=O)(=O)C3)CC2)nc(C)n1 (stereo unspecified) | -6.65% |

| SMILES | cytotoxicity at 10 µM |
| --- | --- |
| Cc1ccc(CN2CCN(C3CCSCC3)CC2CCO)o1 (stereo unspecified) | -3.96% |
| COc1cc(C)sc1C(=O)N1CCCCC1c1ccccn1 (stereo unspecified) | 0.864% |
| COc1cc(-c2cccc3c2OC(CN)C3)cc(OC)c1OC (stereo unspecified) | -42.6% |
| N#Cc1cccc(NC2CC(=O)N(C3Cc4ccccc4C3)C2)n1 (stereo unspecified) | -141% |
| Cc1nc(CC(=O)N(C)C2CCCN(CCc3ccccc3)C2)cs1 (stereo unspecified) | 3.13% |
| CNC(=O)[C@@H]1C[C@H](N)CN1S(=O)(=O)c1cc(Cl)cc(Cl)c1O | 1.68% |
| Cn1ccnc1C1CCCN(C(=O)c2cc(F)cc(F)c2)C1 (stereo unspecified) | 18.4% |
| CN1C[C@@H](NC(=O)c2cc(F)cc(F)c2)C[C@H]1C(=O)NCc1ncc[nH]1 | -6.25% |
| CCOc1cc(CN2CCCC2)ccc1Oc1cccc(C#N)n1 | -1.83% |
| COCCc1noc(CN(C)c2nc(C)cc(C)n2)n1 | 0.801% |
| CCN(CC)S(=O)(=O)N1CCC(c2nccn2Cc2ccccn2)CC1 | 0.136% |
| CN1C[C@H]2CNC[C@@]2(C(=O)N2CCN(c3ncccc3C#N)CC2)C1 | 2.12% |
| Cc1cnn(CC2CCCN2c2ncnc3ccsc23)c1 (stereo unspecified) | 13.6% |
| Cc1nc(C)n(CC2CCCN(Cc3ccccc3C#N)C2)n1 (stereo unspecified) | -16.4% |
| CC(C)(C)c1nc(CC(=O)N2CCCC(n3cncn3)C2)cs1 (stereo unspecified) | -11.2% |
| CC(=O)N1CCN(C(=O)NCc2cccnc2OC(C)C)CC1 | -17.5% |
| CCOc1ccc(C#N)cc1NCC(=O)NC(=O)Nc1ccccc1 | -11.8% |
| CCc1ccc(C(N)c2cccc(S(C)(=O)=O)c2)cc1 (stereo unspecified) | -10.9% |
| Cc1ccc(CCC(=O)N2CCCC(c3cc(C(N)=O)[nH]n3)C2)cc1 (stereo unspecified) | -4.33% |
| Cc1nccn1-c1cc(CNC(=O)CCNC(=O)C2CCCC2)ccn1 | -2.06% |
| COc1cccc(OCCNC(=O)CN2CCN(C)CC2C)c1 (stereo unspecified) | -2.5% |
| CC(c1nc(C2CC2)no1)N1CCN(CCOCC(F)(F)F)CC1 (stereo unspecified) | -8.6% |
| COCCNC(=O)C1(c2ccccc2C)CCOCC1 | -9.04% |

| SMILES | cytotoxicity at 10 µM |
| --- | --- |
| Cc1nc(-c2ccsc2)ccc1C(=O)NCCN1CCOCC1 | -10.2% |
| CCn1ccnc1CN1CCN(Cc2ccc(C#N)cc2)CC1 | -9.62% |
| CC(C)c1nc2n(n1)CC(NCc1nnnn1C1CC1)CC2 (stereo unspecified) | -1.4% |
| CC(NC(=O)COc1ccc(F)cc1)c1nnc2n1CCCCC2 (stereo unspecified) | -8.99% |
| CCc1n[nH]c(C2CN(CCc3cccs3)CCO2)n1 (stereo unspecified) | 3.83% |
| COc1cccc(CN2CCC(c3cc(O)nc(C)n3)C2)c1 (stereo unspecified) | -0.542% |
| c1cc(CN2CCO[C@H]3[C@H](OCCN4CCCC4)CC[C@@H]32)co1 | 6.49% |
| c1cncc(OC[C@@]23CCC[C@@H]2CN(CC2CCOCC2)C3)c1 | 7.66% |
| O=C1C[C@H]2[C@@H](CCN2C(=O)c2ccc[nH]2)N1CCN1CCCC1 | -4.28% |
| COCc1n[nH]c2c1CN(Cc1ccccn1)C2 | -102% |
| CN(C)CCN1CCOCC2(CCCN(C(=O)c3cccn3C)C2)C1 (stereo unspecified) | 4.87% |
| Cc1nc(C)n(CC2CN(Cc3cccs3)Cc3nccn3C2)n1 (stereo unspecified) | -133% |
| Cn1nc(COCC2CC2)c2c1CCN(Cc1cccs1)C2 | -101% |
| O=C(Nc1cccnc1)[C@H]1CN(Cc2ccccn2)C[C@H]2OCC[C@@H]12 | -107% |
| FC1(F)CCN(Cc2ccccn2)CC12CCN(c1ncccn1)C2 (stereo unspecified) | -95.8% |
| O=C(NC[C@]12COC[C@H]1CN(Cc1nccs1)C2)c1cscn1 | -1.11% |
| COc1cccc(C2c3c(n[nH]c3C)N=C3COC(=O)C32)c1O (stereo unspecified) | 65.8% |
| Cc1ccc(-n2cccn2)cc1S(=O)(=O)N1C[C@H]2CC[C@@H](C1)N(C)C2 | 1.62% |
| Cn1nc(C2CCCC2)c(-c2ccc3c(c2)OCO3)c1N | -51.5% |
